# Test results as given in publication PMC5767125 (Journal of medicinal chemistry, 2017).
# Experiments:
# [1] = molecular target: D3R (Homo sapiens, UniProt P35462); test: Inhibition of forskolin-dependent stimulation of adenylyl cyclase; type: cell-based; conditions: compound at 10x the Ki value; efficacy relative to full agonist Quinpirole
# Summary of the method: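 Test compound at 10x its Ki, assessed for inhibiting forskolin-dependent adenylyl cyclase stimulation. Output is mean percent efficacy ± SEM relative to the full agonist quinpirole.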
# [2] = molecular target: 5-HT2A receptor (Homo sapiens, UniProt P28223); test: 5-HT2A receptor binding; conditions: data not shown; comparable to those at 5-HT1AR
# [3] = molecular target: T1, 5-HT2c receptor (Homo sapiens, UniProt P28335); test: 5-HT2c receptor binding; conditions: data not shown; comparable to those at 5-HT1AR
# T1 sequence (P28335 33-458): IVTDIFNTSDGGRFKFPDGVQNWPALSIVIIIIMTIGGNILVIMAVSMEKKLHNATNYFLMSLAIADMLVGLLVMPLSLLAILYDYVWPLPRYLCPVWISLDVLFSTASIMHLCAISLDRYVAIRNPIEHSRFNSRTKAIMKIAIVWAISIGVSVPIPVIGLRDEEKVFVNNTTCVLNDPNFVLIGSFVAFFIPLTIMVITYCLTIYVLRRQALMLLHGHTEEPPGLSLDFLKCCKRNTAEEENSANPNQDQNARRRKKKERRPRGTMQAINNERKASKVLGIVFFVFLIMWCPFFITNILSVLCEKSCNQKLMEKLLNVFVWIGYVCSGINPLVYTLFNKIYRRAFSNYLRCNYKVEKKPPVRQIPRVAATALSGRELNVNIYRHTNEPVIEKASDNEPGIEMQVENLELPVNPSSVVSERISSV
# Chain of 5-HT2A receptor (P28223 whole entry): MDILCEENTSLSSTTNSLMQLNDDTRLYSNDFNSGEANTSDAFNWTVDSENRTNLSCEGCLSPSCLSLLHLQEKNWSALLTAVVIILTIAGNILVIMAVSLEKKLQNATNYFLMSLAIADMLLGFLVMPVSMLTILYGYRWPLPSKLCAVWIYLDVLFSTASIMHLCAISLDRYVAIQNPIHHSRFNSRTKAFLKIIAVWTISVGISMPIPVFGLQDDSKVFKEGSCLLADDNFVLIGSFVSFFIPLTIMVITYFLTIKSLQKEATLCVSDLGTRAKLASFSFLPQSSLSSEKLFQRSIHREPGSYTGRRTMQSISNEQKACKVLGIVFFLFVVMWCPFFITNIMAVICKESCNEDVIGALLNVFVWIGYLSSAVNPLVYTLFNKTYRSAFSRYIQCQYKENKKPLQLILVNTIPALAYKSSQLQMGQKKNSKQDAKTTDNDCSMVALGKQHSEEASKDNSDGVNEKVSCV
# Chain of D3R (P35462 whole entry): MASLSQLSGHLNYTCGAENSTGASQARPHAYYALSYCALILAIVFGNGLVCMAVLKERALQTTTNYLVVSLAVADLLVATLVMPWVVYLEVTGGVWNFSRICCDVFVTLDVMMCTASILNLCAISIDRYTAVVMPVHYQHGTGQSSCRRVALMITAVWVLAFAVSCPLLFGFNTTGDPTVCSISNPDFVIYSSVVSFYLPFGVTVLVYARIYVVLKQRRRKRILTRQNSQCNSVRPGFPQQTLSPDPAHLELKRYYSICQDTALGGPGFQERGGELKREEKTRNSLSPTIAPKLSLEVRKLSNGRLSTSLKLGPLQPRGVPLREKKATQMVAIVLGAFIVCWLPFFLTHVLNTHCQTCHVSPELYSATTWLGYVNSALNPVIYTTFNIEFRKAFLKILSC
"functional activity, adenylyl cyclase assay [1]",binding affinity at 5-HT2A receptor [2],binding affinity at 5-HT2c receptor [3],SMILES
low activity,low binding affinities,low binding affinities,Cn1c(SCCCN2CCC3(CC2)CCN(c2ccc(F)cc2)CC3)nnc1-c1ccccc1 [Compound 15c]
partial agonist,low binding affinities,low binding affinities,COc1ccccc1N1CCC2(CCN(CCCSc3nnc(-c4ccccc4)n3C)CC2)CC1 [Compound 15a]
low activity,low binding affinities,low binding affinities,COc1ccccc1N1CCC2(CCN(CCCSc3nnc(-c4ccccc4)n3C)CC2)C1 [Compound 14]
